Among the data in ChEMBL document CHEMBL1133159, “Conformationally constrained analogues of diacylglycerol (DAG). 17. Contrast between sn-1 and sn-2 DAG lactones in binding to protein kinase C” (J Med Chem, 2000) are Ki and logP values, retold here.

Data set [1] deals with T1, Protein kinase C alpha type (Homo sapiens, UniProt P17252). The data set can be described thus: Affinity for protein kinase-C alpha (PK-C alpha). In a few lines:
(§1)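 Competitive displacement of bound [20-3H]phorbol 12,13-dibutyrate (PDBU) from recombinant single-isozyme PK-Cα in the presence of phosphatidylserine. ID50 was obtained by fitting the inhibition data points to a theoretical noncooperative competition curve.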

Data set [2] can be described thus: Partition coefficient (logP). Format: physicochemical. Particulars: octanol/water.
Data set [3] concerns the target T1, Protein kinase C alpha type. Put plainly: Affinity for protein kinase C alpha. In a few lines: as §1

Usually pKi stands for the negative decadic logarithm of the Ki, by convention in mol/L. Low values mean a high Ki, high ones a low Ki. Broadly, the logP is the decadic logarithm of the partition coefficient of the neutral form, usually between octanol and water. Higher therefore signals higher lipophilicity.

The structures appear in SMILES notation. pKi: −log10 of the molar value.

For `CC(C)C(C/C=C1/CC([C@H](CO)OC(=O)CC(C(C)C)C(C)C)OC1=O)C(C)C` (stereo not given in full), the pKi in data set [1] is 6.49.
Compound `CCCCCCCC/C=C1\CC([C@H](CO)OC(=O)CCCCCCCC)OC1=O` (stereo not given in full) gave a logP in data set [2] of 6.3. Further, the pKi in data set [3] and in data set [1] was 5.92 throughout.
`CCCCCCCCC(=O)O[C@@H](CO)C1C/C(=C\CC(C(C)C)C(C)C)C(=O)O1` (stereo not given in full) yielded a logP in data set [2] of 6.08. The negative-log Ki (pKi) in data set [1] was 5.96.
Consider `CCCCCCCCCCCCCC(=O)O[C@@H](CO)C1CCC(=O)O1` (stereo not given in full), for which the negative logarithm of the Ki (pKi) in data set [3] and in data set [1] was 6.00 each time.
In data set [3], `CCCCCCCCC/C=C1/CC(CO)(COC(=O)CC(C)C)OC1=O` (stereo not given) gave a pKi of 7.89.
`CCCCCCCCC(=O)O[C@@H](CO)C1C/C(=C/CC(C(C)C)C(C)C)C(=O)O1` (stereo not given in full) gave a pKi in data set [1] of 6.30.
`CCCCCCCC/C=C1/CC([C@H](CO)OC(=O)CCCCCCCC)OC1=O` (stereo not given in full): the pKi in data set [3] and in data set [1] was 5.75 in each case.
Compound `CCCCCCCC/C=C1/CC([C@H](CO)OC(=O)CC(C)C)OC1=O` (stereo not given in full) showed a pKi in data set [3] of 6.25.
Turning to `CCCCCCCCCC(=O)OCC1(CO)C/C(=C/CC(C)C)C(=O)O1` (stereo not given), in data set [3], the pKi is 8.64.
Still for that read-out and setting: the result for `CCCCCCCC/C=C1\CC([C@H](CO)OC(=O)CC(C)C)OC1=O` (stereo not given in full) reads 6.24; that for `CCCCCCC/C=C/CCCCCCC/C=C1/CC(CO)(COC(C)=O)OC1=O` (stereo not given), 7.62.
In the case of `CC(C)C(C/C=C1\CC([C@H](CO)OC(=O)CC(C(C)C)C(C)C)OC1=O)C(C)C` (stereo not given in full), in data set [2], the log partition coefficient (logP) was found to be 5.86. This compound also gave a pKi in data set [1] of 6.17.
Take `CCCCCCCC/C=C/CCCCCCCC(=O)OCC1(CO)CCC(=O)O1` (stereo not given): the pKi in data set [3] was 7.02.
Turning to `CCCCCCCC/C=C1/CC([C@H](CO)OC(=O)CC(C(C)C)C(C)C)OC1=O` (stereo not given in full), the pKi in data set [1] is 6.25.
